Experimental data published in ChEMBL document CHEMBL1152304, “Alteration of the bis-tetrahydrofuran core stereochemistries in asimicin can affect the cytotoxicity” (J Med Chem, 2008).

Tests used:
[1] = test system: HCT-116; assay: Cytotoxicity against human HCT116 cells assessed as surviving fraction at 10 ug/ml after 168 hrs; format: functional
How it was run: (§1)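 HCT-116 cells exposed to drug at 0.001-10 µg/mL for 2 h, 24 h or continuously (168 h). Surviving clonogenic cells counted. 90% kill (S10) used as comparison point.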

[2] = test system: L1210; assay: Cytotoxicity against mouse L1210 cells at 3.75 ug by disk diffusion assay; format: functional
How it was run: (§2)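 15 µL of sample dried overnight on 6.5 mm filter disk. Disk placed near edge of 60 mm dish of cells plated in soft agar, incubated 7-10 days. Zone of inhibition measured from disk edge to start of normal-sized colony formation, disk diameter taken as 200 units. Overly toxic samples diluted 1:4 or 1:10 and retested.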

[3] = test system: HCT-116; assay: Cytotoxicity against human HCT116 cells assessed as surviving fraction at 0.0001 ug/ml after 168 hrs; format: functional
[4] = test system: HCT-116; assay: Cytotoxicity against human HCT116 cells assessed as surviving fraction at 0.01 ug/ml after 168 hrs; format: functional; how it was run: as §1
[5] = test system: L1210; assay: Cytotoxicity against mouse L1210 cells at 0.94 ug by disk diffusion assay; format: functional; how it was run: as §2
[6] = Cytotoxicity against human CFU-GM cells at 15 ug by disk diffusion assay; format: functional; how it was run: as §2
[7] = test system: CCRF-CEM; assay: Cytotoxicity against human CEM cells at 15 ug by disk diffusion assay; format: functional; how it was run: as §2
[8] = test system: HCT-116; assay: Cytotoxicity against human HCT116 cells assessed as surviving fraction at 0.1 ug/ml after 168 hrs; format: functional; how it was run: as §1
[9] = Cytotoxicity against human H125M cells at 15 ug by disk diffusion assay; format: functional; how it was run: as §2
[10] = Cytotoxicity against human CFU-GM cells at 60 ug by disk diffusion assay; format: functional; how it was run: as §2
[11] = test system: MC-38; assay: Cytotoxicity against mouse Colon 38 cells at 3.75 ug by disk diffusion assay; format: functional; how it was run: as §2
[12] = test system: HCT-116; assay: Cytotoxicity against human HCT116 cells assessed as surviving fraction at 0.0001 ug/ml after 2 hrs; format: functional
[13] = test system: HCT-116; assay: Cytotoxicity against human HCT116 cells assessed as surviving fraction at 0.001 ug/ml after 168 hrs; format: functional; how it was run: as §1
[14] = test system: HCT-116; assay: Cytotoxicity against human HCT116 cells assessed as surviving fraction at 1 ug/ml after 2 hrs; format: functional; how it was run: as §1
[15] = test system: HCT-116; assay: Cytotoxicity against human HCT116 cells assessed as surviving fraction at 1 ug/ml after 24 hrs; format: functional; how it was run: as §1
[16] = test system: L1210; assay: Cytotoxicity against mouse L1210 cells at 60 ug by disk diffusion assay; format: functional; how it was run: as §2
[17] = Cytotoxicity against human CFU-GM cells at 0.94 ug by disk diffusion assay; format: functional; how it was run: as §2
[18] = test system: HCT-116; assay: Cytotoxicity against human HCT116 cells assessed as surviving fraction at 1 ug/ml after 168 hrs; format: functional; how it was run: as §1
[19] = test system: HCT-116; assay: Cytotoxicity against human HCT116 cells assessed as surviving fraction at 0.001 ug/ml after 24 hrs; format: functional; how it was run: as §1
[20] = test system: HCT-116; assay: Cytotoxicity against human HCT116 cells assessed as surviving fraction at 0.1 ug/ml after 24 hrs; format: functional; how it was run: as §1
[21] = test system: HCT-116; assay: Cytotoxicity against human HCT116 cells assessed as surviving fraction at 0.1 ug/ml after 2 hrs; format: functional; how it was run: as §1
[22] = test system: MC-38; assay: Cytotoxicity against mouse Colon 38 cells at 60 ug by disk diffusion assay; format: functional; how it was run: as §2
[23] = test system: HCT-116; assay: Cytotoxicity against human HCT116 cells assessed as surviving fraction at 10 ug/ml after 2 hrs; format: functional; how it was run: as §1
[24] = test system: MC-38; assay: Cytotoxicity against mouse Colon 38 cells at 15 ug by disk diffusion assay; format: functional; how it was run: as §2
[25] = test system: HCT-116; assay: Cytotoxicity against human HCT116 cells; format: functional, cell-based
[26] = Cytotoxicity against human CFU-GM cells at 3.75 ug by disk diffusion assay; format: functional; how it was run: as §2
[27] = test system: L1210; assay: Cytotoxicity against mouse L1210 cells at 15 ug by disk diffusion assay; format: functional; how it was run: as §2
[28] = Inhibition of bovine heart mitochondrial complex1 activity; design: species or system Bos taurus
How it was run: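 Bovine heart submitochondrial particles, 15 µg/mL, in 0.25 M sucrose, 1 mM MgCl2, 50 mM phosphate pH 7.5. Inhibitor added at various concentrations and equilibrated 5 min. Reaction started with 150 µM NADH and followed spectrophotometrically at 340 nm. IC50 derived.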

[29] = test system: HCT-116; assay: Cytotoxicity against human HCT116 cells assessed as surviving fraction at 0.001 ug/ml after 2 hrs; format: functional; how it was run: as §1
[30] = test system: HCT-116; assay: Cytotoxicity against human HCT116 cells assessed as surviving fraction at 0.0001 ug/ml after 24 hrs; format: functional
[31] = test system: HCT-116; assay: Cytotoxicity against human HCT116 cells assessed as surviving fraction at 10 ug/ml after 24 hrs; format: functional; how it was run: as §1
[32] = test system: MC-38; assay: Cytotoxicity against mouse Colon 38 cells at 0.94 ug by disk diffusion assay; format: functional; how it was run: as §2
[33] = test system: HCT-116; assay: Cytotoxicity against human HCT116 cells at 15 ug by disk diffusion assay; format: functional; how it was run: as §2
[34] = test system: HCT-116; assay: Cytotoxicity against human HCT116 cells assessed as surviving fraction at 0.01 ug/ml after 2 hrs; format: functional; how it was run: as §1
[35] = test system: HCT-116; assay: Cytotoxicity against human HCT116 cells assessed as surviving fraction at 0.01 ug/ml after 24 hrs; format: functional; how it was run: as §1

What does the source list for `CCCCCCCCCCC(O)C1CCC(C2CCC(C(O)CCCCCCCC[C@H](O)CC3=C[C@@H](C)OC3=O)O2)O1` (stereo not given in full) [ASIMICIN]?
Activity [1]: 0.001; inhibition zone (IZ) [2]: 400 Zone units; Activity [3]: 0.66; Activity [4]: 0.001; inhibition zone (IZ) [5]: 150 Zone units; inhibition zone (IZ) [6]: 300 Zone units; inhibition zone (IZ) [7]: 200 Zone units; Activity [8]: 0.001; inhibition zone (IZ) [9]: 300 Zone units; inhibition zone (IZ) [10]: 600 Zone units; inhibition zone (IZ) [11]: 950 Zone units; Activity [12]: 0.97; Activity [13]: 0.001; Activity [14]: 0.8; Activity [15]: 0.48; inhibition zone (IZ) [16]: 600 Zone units; inhibition zone (IZ) [17]: 0 Zone units; Activity [18]: 0.001; Activity [19]: 0.88; Activity [20]: 0.54; Activity [21]: 0.98; inhibition zone (IZ) [22]: 800 Zone units; Activity [23]: 0.66; inhibition zone (IZ) [24]: 900 Zone units; IC50 [25]: 0.51 nM; inhibition zone (IZ) [26]: 500 Zone units; inhibition zone (IZ) [27]: 200 Zone units; IC50 [28]: 1.2 nM; Activity [29]: 0.94; Activity [30]: 1; Activity [31]: 0.12; inhibition zone (IZ) [32]: 650 Zone units; inhibition zone (IZ) [33]: 600 Zone units; Activity [34]: 0.8; Activity [35]: 0.73
